# Tests used:
# [1] = system: Pseudomonas aeruginosa; test: Minimum inhibitory concentration against the strains of Pseudomonas aeruginosa that produce the beta-lactamases; format: functional
# Procedure, shortened: (§1)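 Agar dilution on Mueller-Hinton agar with twofold serial dilutions of the compound or combination. About 10⁴ organisms were spotted with a multipoint inoculator. Plates were incubated for 18 h at 35 °C. MIC was taken as the lowest concentration preventing visible growth.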
# [2] = system: Escherichia coli; test: Minimum inhibitory concentration against the strains of Escherichia coli that produce the beta-lactamases; format: functional; procedure, shortened: as §1
# [3] = system: Citrobacter freundii; test: Minimum inhibitory concentration against the strain Citrobacter freundii 1982 that produce the beta-lactamases; format: functional; procedure, shortened: as §1
# [4] = Kinetic parameter was determined
MIC [1] [µg/mL],MIC [2] [µg/mL],MIC [3] [µg/mL],Structure (SMILES),Koff [4] [s⁻¹],Kon [4] [s⁻¹],Ks [4] [µM]
> 16,> 16,> 16,CC(C)(C)OC(=O)N1CCC2C1C(=O)N2OCC(=O)OCc1ccccc1 (stereo not given),–,–,–
4,16,0.25,NC(=O)c1ccc(NC(=O)N2CC[C@@H]3[C@H]2C(=O)N3S(=O)(=O)O)cc1,–,–,–
32,4,4,CC(C)(C)OC(=O)N1CCC2C1C(=O)N2OS(=O)(=O)[O-].[Na+] (stereo not given),0.12,20,600
128,8,1,NC(=O)c1ccc(NC(=O)N2CCC3C2C(=O)N3OS(=O)(=O)[O-])cc1.[Na+] (stereo not given),–,–,–

Structure (SMILES),MIC [1] [µg/mL],MIC [2] [µg/mL],MIC [3] [µg/mL],Koff [4] [s⁻¹],Kon [4] [s⁻¹],Ks [4] [µM]
CC(C)(C)OC(=O)N1CC[C@@H]2[C@H]1C(=O)N2S(=O)(=O)O,8,16,–,< 8e-07,12.5,127

# From ChEMBL document CHEMBL1131131, “Structure-based design of beta-lactamase inhibitors. 2. Synthesis and evaluation of bridged sulfactams and oxamazins” (J Med Chem, 1998)
